Experimental data taken from ChEMBL document CHEMBL1914380, “Polyalkoxybenzenes from plants. 5. Parsley seed extract in synthesis of azapodophyllotoxins featuring strong tubulin destabilizing activity in the sea urchin embryo and cell culture assays” (J Med Chem, 2011).
Calls of active or inactive are those of the source. The rule behind the calls is not given here. Where a SMILES comes first, the peptide text is derived from it. The star is where a group is joined. Cbz = O=C(OCc1ccccc1)*; CH2F = FC*

Experiments:
[1] = test system: Paracentrotus lividus; test: Antimitotic activity against Paracentrotus lividus embryo assessed as cleavage arrest up to 4 uM […] followed by 45 to 60 mins before the first mitotic cycle completion by sea urchin embryo assay; assay type: functional, organism-based
[2] = test system: Paracentrotus lividus; test: Antimitotic activity against Paracentrotus lividus embryo assessed as embryo spinning up to 4 uM […] followed by 45 to 60 mins before the first mitotic cycle completion by sea urchin embryo assay; assay type: functional, organism-based
[3] = test system: Paracentrotus lividus; test: Antimitotic activity against Paracentrotus lividus embryo assessed as cleavage alteration up to 4 uM […] followed by 45 to 60 mins before the first mitotic cycle completion by sea urchin embryo assay; assay type: functional, organism-based
[4] = test system: Jurkat; test: Cell cycle arrest in human Jurkat cells assessed as accumulation of cells in G2/M phase at 20 nM after 24 hrs by propidium iodide staining-based flow cytometry; assay type: functional
Procedure, shortened: (§1)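 Jurkat cells treated for 24 h, then stained with propidium iodide. DNA content analysed by flow cytometry for cell-cycle distribution.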

[5] = test system: Paracentrotus lividus; test: Antimitotic activity against Paracentrotus lividus embryo assessed as cleavage alteration treated 10 to 25 mins post fertilization followed by 45 to 60 mins before the first mitotic cycle completion by sea urchin embryo assay; assay type: functional
[6] = test system: A549; test: Inhibition of microtubule polymerization in human A549 cells assessed as total disruption of interphase microtubule network at 1 uM after 8 hrs by immunofluorescence microscopy; assay type: cell-based
Procedure, shortened: (§2)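 A549 cells incubated 8 h with compound at 0.1, 0.5, 1 and 5 μM; DMSO vehicle as negative control. Microtubules labelled by indirect immunofluorescence and examined by fluorescence microscopy. Value is the concentration giving total interphase microtubule disassembly, from three independent experiments.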

[7] = test system: Paracentrotus lividus; test: Antimitotic activity against Paracentrotus lividus embryo assessed as cleavage arrest treated 10 to 25 mins post fertilization followed by 45 to 60 mins before the first mitotic cycle completion by sea urchin embryo assay; assay type: functional
[8] = test system: Jurkat; test: Induction of apoptosis in human Jurkat cells assessed as procaspase-9 cleavage at 50 nM after 48 hrs by Western blotting; assay type: functional, cell-based
Procedure, shortened: (§3)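 Jurkat cells treated at 50 nM for 24 or 48 h; untreated control, etoposide 2 μM 24 h as comparator. Total lysates prepared in SDS-Laemmli buffer and immunoblotted with monoclonal anti-caspase-9, anti-caspase-2 and anti-procaspase-8 antibodies. β-Actin served as loading control.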

[9] = test system: Jurkat; test: Induction of apoptosis in human Jurkat cells assessed as hypodyploid cells at 50 nM after 48 hrs by annexin-V FITC/7-ADD staining-based flow cytometric analysis (reference value: 12.2%); assay type: functional
[10] = test system: Jurkat; test: Induction of apoptosis in human Jurkat cells assessed as procaspase-9 cleavage at 50 nM after 24 hrs by Western blotting; assay type: functional, cell-based; procedure, shortened: as §3
[11] = test system: A549; test: Inhibition of microtubule polymerization in human A549 cells assessed as total disruption of interphase microtubule network at 5 uM after 8 hrs by immunofluorescence microscopy; assay type: cell-based; procedure, shortened: as §2
[12] = test system: Jurkat; test: Induction of apoptosis in human Jurkat cells assessed as PARP cleavage at 50 nM after 48 hrs by annexin-V FITC/7-ADD staining-based flow cytometric analysis (reference value: 6.5%); assay type: functional
[13] = test system: Jurkat; test: Induction of apoptosis in human Jurkat cells assessed as reduction in procaspase-8 levels at 50 nM after 48 hrs by Western blotting; assay type: functional, cell-based; procedure, shortened: as §3
[14] = test system: Jurkat; test: Cytotoxicity against human Jurkat cells assessed as cell viability after 48 hrs by trypan blue exclusion assay; assay type: functional, cell-based
Procedure, shortened: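 Jurkat T-leukemia cells; proliferation inhibition measured by trypan blue assay, giving IC50.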

[15] = test system: A549; test: Cytotoxicity against human A549 cells assessed as cell viability after 24 hrs by MTT assay; assay type: functional, cell-based; conditions: A549, 24 h
Procedure, shortened: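 A549 human lung carcinoma cells; growth inhibition measured by MTT assay. IC50 derived from dose-response curves, mean ± SD of three independent experiments.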

[16] = test system: A549; test: Inhibition of microtubule polymerization in human A549 cells assessed as total disruption of interphase microtubule network at 0.5 uM after 8 hrs by immunofluorescence microscopy; assay type: cell-based; procedure, shortened: as §2
[17] = test system: Paracentrotus lividus; test: Antimitotic activity against Paracentrotus lividus embryo assessed as embryo spinning treated 10 to 25 mins post fertilization followed by 45 to 60 mins before the first mitotic cycle completion by sea urchin embryo assay; assay type: functional
[18] = test system: Jurkat; test: Induction of apoptosis in human Jurkat cells assessed as procaspase-2 cleavage at 50 nM after 48 hrs by Western blotting; assay type: functional, cell-based; procedure, shortened: as §3
[19] = test system: Jurkat; test: Induction of apoptosis in human Jurkat cells assessed as cells with active form of caspase-3 at 50 nM after 48 hrs by annexin-V FITC/7-ADD staining-based flow cytometric analysis (reference value: 7.1%); assay type: functional
[20] = test system: Jurkat; test: Induction of apoptosis in human Jurkat cells assessed as procaspase-2 cleavage at 50 nM after 24 hrs by Western blotting; assay type: functional, cell-based; procedure, shortened: as §3
[21] = test system: A549; test: Inhibition of microtubule polymerization in human A549 cells assessed as total disruption of interphase microtubule network at 0.1 uM after 8 hrs by immunofluorescence microscopy; assay type: cell-based; procedure, shortened: as §2
[22] = test system: A549; test: Inhibition of microtubule polymerization in human A549 cells assessed as total disruption of interphase microtubule network at > 5 uM after 8 hrs by immunofluorescence microscopy; assay type: cell-based
[23] = test system: P388; test: Cytotoxicity against mouse P388 cells assessed as cell viability after 48 hrs by trypan blue exclusion assay; assay type: functional, cell-based; conditions: P388, 48 h
[24] = test system: A549; test: Cell cycle arrest in human A549 cells at 50 uM after 24 hrs using propidium iodide staining by flow cytometry; assay type: functional, cell-based
[25] = test system: A549; test: Cell cycle arrest in human A549 cells assessed as accumulation of cells in G2/M phase after 24 hrs by propidium iodide staining-based flow cytometry; assay type: functional; conditions: A549, 24 h
[26] = test system: A549; test: Induction of apoptosis in human A549 cells assessed as late apoptotic cells at 10 to 100 nM after 48 hrs by annexin-V FITC/7-ADD staining-based flow cytometric analysis; assay type: functional, cell-based
[27] = test system: A549; test: Induction of apoptosis in human A549 cells assessed as early apoptotic cells at 10 to 100 nM after 48 hrs by annexin-V FITC/7-ADD staining-based flow cytometric analysis; assay type: functional, cell-based
[28] = test system: A549; test: Induction of apoptosis in human A549 cells assessed as necrotic cells at 10 to 100 nM after 48 hrs by annexin-V FITC/7-ADD staining-based flow cytometric analysis; assay type: functional, cell-based
[29] = test system: Paracentrotus lividus; test: Antimitotic activity against Paracentrotus lividus embryo assessed as formation of tuberculate egg at 100 nM after 6 hrs post fertilization by microscopic analysis; assay type: functional, organism-based
[30] = test system: Paracentrotus lividus; test: Antimitotic activity against Paracentrotus lividus embryo assessed as cleavage alteration at 10 nM after 6 hrs post fertilization by microscopic analysis; assay type: functional, organism-based
[31] = test system: Jurkat; test: Induction of apoptosis in human Jurkat cells assessed as hypodyploid cells at 50 nM after 48 hrs by annexin-V FITC/7-ADD staining-based flow cytometric analysis in presence of 50 uM Z-VAD-fmk pan-caspase inhibitor; assay type: functional
[32] = test system: Paracentrotus lividus; test: Toxicity against Paracentrotus lividus embryo post hatching; assay type: organism-based; conditions: in vivo
[33] = test system: Jurkat; test: Cell cycle arrest in human Jurkat cells assessed as accumulation of cells in G2/M phase at 25 nM after 24 hrs by propidium iodide staining-based flow cytometry; assay type: functional; procedure, shortened: as §1

SMILES | Activity [1] | Activity [2] | Activity [3] | EC [5] | inhibition [6] | EC [7] | inhibition [11] | IC50 [15] | inhibition [16] | EC [17] | inhibition [21] | further results
COc1c(C2C3=C(COC3=O)Nc3cn(C)nc32)cc2c(c1OC)OCO2 (stereo not given) | inactive | inactive | inactive |  |  |  |  |  |  |  |  | 
COc1ccc2c(c1)NC1=C(C(=O)OC1)C2c1cc(OC)c2c(c1)OCO2 (stereo not given) |  |  |  | 0.5 nM | Active | 5 nM | Active | 0.0151 µM | Active | 50 nM | Active | Activity [4]: Active; Activity [8]: Active; Activity [9]: 54.9%; Activity [10]: Active; Activity [12]: 38.3%; Activity [13]: inactive; IC50 [14]: 0.0175 µM; Activity [18]: Active; Activity [19]: 27.8%; Activity [20]: Active
COc1cc(C2C3=C(COC3=O)Nc3[nH]nc(C)c32)c(OC)c2c1OCO2 (stereo not given) | inactive | inactive | inactive |  |  |  |  |  |  |  |  | 
COc1cc(C2C3=C(COC3=O)Nc3cc4c(c(OC)c32)OCO4)cc2c1OCO2 (stereo not given) |  |  |  | 50 nM |  | 500 nM |  | 0.298 µM |  | 2000 nM |  | inhibition [22]: Active
COc1ccc(C2C3=C(COC3=O)Nc3[nH]ncc32)cc1 (stereo not given) | inactive | inactive | inactive |  |  |  |  |  |  |  |  | 
COc1cc(C2C3=C(COC3=O)Nc3[nH]ncc32)cc(OC)c1OC (stereo not given) | inactive | inactive | inactive |  |  |  |  |  |  |  |  | 
COc1cc(-c2c3c(nc4cc5c(cc24)OCO5)COC3=O)cc(OC)c1OC |  |  |  | >4000 nM |  | >4000 nM |  | 11.9 µM |  | >4000 nM |  | IC50 [23]: > 253 µM; Activity [24]: inactive; inhibition [22]: Active
COc1c(C2C3=C(COC3=O)Nc3[nH]nc(C)c32)cc2c(c1OC)OCO2 (stereo not given) | inactive | inactive | inactive |  |  |  |  |  |  |  |  | 
COc1cc(C2C3=C(COC3=O)Nc3[nH]nc(C)c32)cc(OC)c1OC (stereo not given) | inactive | inactive | inactive |  |  |  |  |  |  |  |  | 
COc1cc(C2C3=C(COC3=O)Nc3cc4c(cc32)OCO4)cc(OC)c1OC (stereo not given) |  |  |  | 50 nM | Active | 500 nM | Active | 0.00271 µM | Active | 2000 nM | Active | EC50 [25]: 0.0162 µM; Activity [26]: inactive; Activity [27]: Active; Activity [28]: Active
COc1ccc(C2C3=C(COC3=O)Nc3cc4c(cc32)OCO4)cc1OC (stereo not given) |  |  |  | 5 nM | Active | 100 nM | Active | 0.596 µM | Active | 2000 nM | Active | EC50 [25]: 0.23 µM; IC50 [23]: 0.131 µM
COc1cc(C2C3=C(COC3=O)Nc3cn(C)nc32)cc(OC)c1OC (stereo not given) | inactive | inactive | inactive |  |  |  |  |  |  |  |  | 
COc1cc(C2C3=C(COC3=O)Nc3cc4c(cc32)OCO4)cc2c1OCO2 (racemic) |  |  |  | 5 nM | Active | 50 nM | Active | 0.0552 µM | Active | 50 nM | Active | Activity [29]: Active; Activity [30]: Active
COC(=O)C[C@H](NC(=O)[C@H](C)NC(=O)[C@@H](NC(=O)OCc1ccccc1)C(C)C)C(=O)CF (Cbz-Val-Ala-Asp(OMe)-CH2F) |  |  |  |  |  |  |  |  |  |  |  | Activity [31]: 28.4%
COc1cc(C2C3=C(COC3=O)Nc3cc4c(cc32)CCCC4)cc(OC)c1OC (stereo not given) |  |  |  | 50 nM | Active | 200 nM | Active | 0.0565 µM | Active | 100 nM | Active | Activity [32]: Toxic
COc1cc(C2C3=C(COC3=O)Nc3cn(C)nc32)c(OC)c2c1OCO2 (stereo not given) | inactive | inactive | inactive |  |  |  |  |  |  |  |  | 
COc1cc(C2C3=C(COC3=O)Nc3ccccc32)cc2c1OCO2 (stereo not given) |  |  |  | 20 nM |  | 200 nM |  | 0.534 µM |  | 2000 nM |  | inhibition [22]: Active
COc1cc([C@@H]2c3cc4c(cc3[C@H](O)[C@H]3COC(=O)[C@H]23)OCO4)cc(OC)c1OC [PODOFILOX] |  |  |  | 20 nM | Active | 50 nM | Active | 0.00747 µM | Active | 500 nM | Active | Activity [8]: Active; Activity [9]: 55.6%; Activity [10]: Active; EC50 [25]: 0.0165 µM; Activity [12]: 40.7%; Activity [13]: inactive; IC50 [14]: 0.025 µM; Activity [18]: Active; Activity [19]: 28%; Activity [20]: Active; Activity [33]: Active
COc1cc(C2C3=C(COC3=O)Nc3cc4c(cc32)OCCO4)cc2c1OCO2 (stereo not given) |  |  |  | 5 nM | Active | 50 nM | Active | 0.0647 µM | Active | 100 nM | Active | EC50 [25]: 0.119 µM
COc1cc(C2C3=C(COC3=O)Nc3cn(C)nc32)cc2c1OCO2 (stereo not given) | inactive | inactive | inactive |  |  |  |  |  |  |  |  | 
COC(=O)Nc1nc2cc(C(=O)c3cccs3)ccc2[nH]1 |  |  |  |  |  |  |  |  |  |  |  | Activity [26]: inactive; Activity [27]: Active; Activity [28]: Active
